High-throughput results as filed in PubChem.
EP2 antag = blocks the human prostaglandin E2 receptor EP2 | inhibition, % at 25 µM | C6 glioma cells expressing human EP2, cAMP TR-FRET; cells stimulated with saturating PGE2 | 260,000 tested, 0.52% active;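 active = percent inhibition above 40 after rounding to a whole number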;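 also: rat C6 glioma host cells with rolipram phosphodiesterase inhibitor present; the protocol text gives 20 µM as final concentration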
Target sequence (P43116 whole entry, looked up): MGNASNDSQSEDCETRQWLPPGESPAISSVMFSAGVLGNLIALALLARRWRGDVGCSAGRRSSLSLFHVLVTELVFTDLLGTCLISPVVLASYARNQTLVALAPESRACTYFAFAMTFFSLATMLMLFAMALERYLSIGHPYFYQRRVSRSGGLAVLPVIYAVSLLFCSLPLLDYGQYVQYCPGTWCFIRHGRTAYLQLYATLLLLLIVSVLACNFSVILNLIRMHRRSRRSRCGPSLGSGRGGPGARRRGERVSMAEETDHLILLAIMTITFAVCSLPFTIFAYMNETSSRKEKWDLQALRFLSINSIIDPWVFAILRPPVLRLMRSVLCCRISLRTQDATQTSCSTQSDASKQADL
ABCG2 block = blocks JC-1 efflux by human ABCG2 transporter. Q9UNQ0. IgMXP3 cells, flow cytometry. inhibition, % at 6.6 µM. 190,000 tested, 0.1% active. AID 1325;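 active = inhibition above 80%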;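 also: 0% = DMSO and 100% = nicardipine control wells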
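Measure – % inhibition of efflux relative to nicardipine and DMSO · Test system – ABCG2 IgMXP3 and barcoded ABCB1 CCRF-Adr cell mix · Control set – nicardipine as high control, DMSO as low control · Compound – one concentration, 6.6 µM final · Signal – flow cytometry of retained JC-1 fluorescence · Timing – 10 min exposure at 25 °C with rotation, no wash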
EP2 mod = modulates human prostaglandin E2 receptor EP2 signaling. EP2-expressing cells, cAMP HTRF FRET, PGE2 co-stimulation. induction, % at 25 µM. AID 940. 260,000 tested, 0.83% active. P43116;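 active = compounds whose cAMP rise, as percent of the full-agonist control response, exceeds 60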;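 also: rat C6 glioma line stably carrying human EP2 under a CMV promoter; the protocol text gives 20 µM as final concentration; 100% = response of wells given 1 µM PGE2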
ABCB1 inh = blocks JC-1 efflux by human ABCB1 transporter. P08183. CCRF-Adr cells, flow cytometry. inhibition, % at 6.6 µM. 190,000 tested, 0.067% active. AID 1326; in the data active = inhibition above about 40%;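 also: 0% = vehicle and 100% = reference inhibitor; higher value means more JC-1 retained so stronger ABCB1 efflux block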
RBBP9 inhibitor = inhibitors of human serine hydrolase RBBP9; recombinant RBBP9, FP-Rh probe fluorescence polarization; inhibition, % at 7.94 µM; 220,000 tested, 0.2% active;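 active = inhibition above the campaign mean of all tested compounds plus 3 SD, cut at about 14% in these data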;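 also: plate controls were DMSO wells with RBBP9 for no effect and wells lacking RBBP9 protein for full effect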
Target sequence (O75884 whole entry, looked up): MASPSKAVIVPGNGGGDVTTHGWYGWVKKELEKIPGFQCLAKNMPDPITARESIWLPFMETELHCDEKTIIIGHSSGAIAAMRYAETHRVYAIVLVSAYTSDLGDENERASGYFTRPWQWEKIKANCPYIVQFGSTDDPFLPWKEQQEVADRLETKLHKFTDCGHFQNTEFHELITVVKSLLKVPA
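System: RBBP9 protein / Buffer or medium: Tris/NaCl buffer pH 8.0 with 0.1% Pluronic / Probe or stimulus: Serine-hydrolase probe FP-Rh, 375 nM pre-mixing / Dosing: 7.94 µM single dose, 0.794% DMSO / Times: enzyme-compound preincubation 30 min, then probe labeling 45 min, 25 °C / Technique: fluorescence polarization (mP), excitation 525 nm, emission 598 nm / Replication: singlicate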
EP2 cAMP induct = EP2 receptor cAMP induction, counter-screens negative; 1,300 tested, 47% active; AID 1080; calls only at 20 µM (by protocol); C6 glioma EP2 cells, cAMP HTRF induction; plus low (about EC15) PGE2 agonist; shares compounds with EP2 mod;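 active = cAMP induction above 50% in the main assay while under 30% in all four parallel counter assays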;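 also: rat C6 glioma cells stably expressing human EP2 receptor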
An asterisk follows results filed as active; . = no result shown; + = active, no number; ! = not active in a repeat. Rows were chosen to be rich in hits. Some 1.5% of all compounds tested hit in one or more screens of this group.

SMILES	EP2 antag	ABCG2 block	EP2 mod	ABCB1 inh	RBBP9 inhibitor	others
CCC1(OC(=O)CN)C(=O)OCc2c1cc1n(c2=O)Cc2cc3ccccc3nc2-1 (stereo not given)	9	.	2	.	-6
CCOC(=O)c1ccc2[nH]c(-c3ccc(S(=O)(=O)F)cc3)cc(=O)c2c1	51*!	.	-13	.	-2
CCCc1ncc(CN2C3CCC2CC(O)(c2ccc(OC)cc2)C3)cn1 (stereo not given)	6	.	-25	.	.
O=[As](O)(O)c1ccc(N=Nc2ccc([As](=O)(O)O)cc2)cc1	50*	.	-4	.	.
CCCSc1nc2ccccc2c(=O)n1-c1ccccc1C	15	.	75*	.	.
CC(C)(C)c1nc(N2CCOCC2)c2nnn(Cc3ccccc3Cl)c2n1	5	.	51	.	.
CN(C)c1ccc(/C=C/c2cc[n+](C)c3ccccc23)cc1	56*	0	-87	18	-13
O=C(CN1C2CCC1CC(O)(c1ccccn1)C2)Nc1ccc(Cl)cc1 (stereo not given)	.	.	-71	.	.
CC[C@]1(OC(=O)CN)C(=O)OCc2c1cc1n(c2=O)Cc2cc3ccccc3nc2-1	41*	.	22	.	.
C=Cn1cc(CN(CCc2ccccc2)Cc2cccs2)c(C)n1	2	.	69*	.	.
O=C(NC1CN2CCC1CC2)c1cc(-c2ccccn2)n[nH]1 (stereo not given)	4	.	11	.	.
COc1cc2c(cc1OC)[C@@]13CCN4C=C5CCO[C@H]6CC(=O)N2[C@H]1[C@H]6[C@H]5C[C@H]43	53*	.	-9	.	.
Nc1nc(=S)c2ncn(C3OC(CO)C(O)C3O)c2[nH]1 (stereo not given)	14	.	0	.	-7
CC[n+]1c(/C=C/C=C/c2ccc(N(C)C)cc2)sc2ccccc21	115*	.	-155	.	-67
CC[n+]1c(/C=C/N(C)c2ccccc2)sc2ccc(Cl)cc21	5	3	-27	1	-19
Nc1nc(N)c(N=Nc2ccc([As](=O)(O)O)cc2)c(=O)[nH]1	42*	.	23	.	.
Cc1csc(NC(=O)CN2C3CCC2CC(O)(c2nccn2C)C3)n1 (stereo not given)	.	.	-10	.	.
COc1cc2c(cc1OC)C13CCN4CC5=CCOC6CC(=O)N2C1C6C5CC43 (stereo not given) (tested in a mixture with another compound)	10	.	8	.	-2
CCn1ncc(CN(CCc2ccccc2)Cc2cccs2)c1C	2	.	44	.	.
C[CH2][Hg][S]c1ccccc1C(=O)O	115*	.	-38	.	.
Cc1ccc(S(=O)(=O)NCCC(=O)Nc2ccc(Cl)cc2C(=O)c2ccccc2)cc1	2	10	47	2	-8
Clc1cccc(C2NCc3ccccc3-n3cccc32)c1 (stereo not given)	4	.	69*	.	-15
Cn1ccnc1C1(O)CC2CCC(C1)N2CC(=O)Nc1ccc2c(c1)CCC2 (stereo not given)	.	.	-2	.	.
O=C(O)CSCC(=O)O	11	.	8	.	.
O=C1NC(=S)NC(=O)C1=Cc1cccn1-c1ccc(O)cc1	112*	-3	-113	-1	11
SMILES	EP2 antag	ABCG2 block	EP2 mod	ABCB1 inh	RBBP9 inhibitor	others
COc1ccc(-n2c(SC)nc3ccccc3c2=O)cc1	-2	1	26	0	-8
COc1cc(CN2CCN(C(=O)COc3ccc(C)cc3)CC2)cc(OC)c1OC	20	.	4	.	.
C[C@]12CCC3C(CC[C@H]4C[C@@H](Cl)CC[C@]34C)C1CCC2=O (stereo not given in full)	12	.	64*	.	.	EP2 cAMP induct=+
Cn1nc(CC(=O)N2CCCCC2CN2CCCCC2)c2ccccc2c1=O (stereo not given)	3	.	0	.	.
C[C@]12CCC3C(CC[C@H]4C[C@H](OS(=O)(=O)O)CC[C@]34C)C1CCC2=O (stereo not given in full)	10	.	19	.	.
CC(=O)O/C(=C1\C[C@@H]2[C@H]3CC=C4C[C@@H](OC(C)=O)CC[C@]4(C)[C@@H]3CC[C@@]2(C)C1=O)C(F)(F)F	47*	.	39	.	.
O=C(Nc1ccc([As](=O)(O)O)cc1)Nc1cccc(Cl)c1Cl	58*	.	2	.	.
CN1CCC2(CC1)C(C#N)=C(N)NC(S)=C2C#N	8	-1	-2	0	-4
CCCCn1c(N)c(C(=O)NCc2cccs2)c2nc3ccccc3nc21	2	4	62*	0	-11
O=C1NC(=O)N(c2ccccc2)C(=O)/C1=C/c1ccc(Sc2ccccc2)o1	41*	-5	-3	-1	-49
C/C=C(\C)C(=O)O[C@H]1C[C@@H](OC(C)=O)[C@@]2(C(=O)OC)CO[C@@H]3C2[C@]12CO[C@](O)(C(=O)OC)[C@H]2[C@](C)(C12O[C@@]1(C)[C@H]1C[C@@H]2OC2OC=C[C@@]21O)[C@@H]3O (stereo not given in full)	13	.	11	.	.
O=c1c2ccccc2nc(SCC2CCCCO2)n1-c1ccccc1 (stereo not given)	7	3	64*	-2	-5
C[As+](C)(c1ccc(Br)c([N+](=O)[O-])c1)c1ccc(Br)c([N+](=O)[O-])c1.O=[N+]([O-])O	44*	.	20	.	.
c1cc2c(c(NC3=NCCN3)c1)CCCC2	43*	.	-12	.	.
Oc1cc2c(cc1O)[C@H]1c3ccccc3CN[C@@H]1CC2	11	0	20	.	22*
Cc1ccc(C2=CCN(CC(=O)Nc3ccc(N(C)C)cc3)CC2)o1	.	.	-79	.	.
O=C(O)C[SH+]CC(=O)O.O=C(O)C[SH+]CC(=O)O.[Cu]	44*	.	17	.	.
Cc1ccc(OP(N)(=O)Oc2ccc(C)cc2)cc1	4	0	-38	0	5
NC(=O)c1ccc(C(=O)Nc2ccc([As](=O)(O)O)cc2)cc1	2	.	8	.	2
CCC1=C(C[C@H]2NCCc3cc(OC)c(OC)cc32)C[C@H]2c3ccccc3CCN2C1	52*	.	21	.	.
COc1ccc(C(=O)O[C@@H]2CC[C@@]3(C)[C@@H]4CC[C@@H]5[C@@]6(O)C[C@@H](O)[C@@]7(O)[C@@H](CN8C[C@H](C)CC[C@H]8[C@]7(C)O)[C@]6(O)C[C@@]53O[C@@]42O)cc1OC	45*	.	4	.	.
C[C@@H]1O[C@H](OC2[C@@H](O)[C@H](O)C(O)[C@H](O)[C@H]2O)[C@@H](N)C[C@H]1N=C(N)C(=O)O (stereo not given in full)	51*	.	11	.	.
Nc1nc(-c2cccs2)c(CC(=O)N2CCCCC2CN2CCCCC2)s1 (stereo not given)	5	.	-13	.	.
COc1ccc(C2NCc3ccccc3-n3cccc32)cc1 (stereo not given)	14	3	16	2	-5
C[C@]12CC[C@H](O)CC1=CC[C@@H]1[C@@H]2CC[C@]2(C)C(=O)CC[C@@H]12	12	.	14	.	.
C=CCOc1c(CN2C3CCC2CC(O)(c2ccc(OC)cc2)C3)cccc1OC (stereo not given)	0	.	-20	.	.
